Measurements as given in ChEMBL document CHEMBL1133492, “Design, synthesis, and biological evaluation of fluoronitrophenyl substituted folate analogues as potential inhibitors of GAR transformylase and AICAR transformylase” (Bioorg Med Chem Lett, 2000).
The source made the active and inactive calls. The calls are words filed in the database; no cut-off is given here.

What was measured:
CCRF-CEM [1] = experiment: Cytotoxicity in the presence of thymidine and hypoxanthine against CCRF-CEM cell line; format: functional, cell-based; conditions: Homo sapiens
Summary of the method: (§1)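 CCRF-CEM cells were grown in purine- and pyrimidine-free medium, with thymidine and/or hypoxanthine added or omitted as each line specifies. The cytotoxic potency was reported as an IC50 (µM).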

[2] = molecular target: T1, Trifunctional purine biosynthetic protein adenosine-3 (Homo sapiens) (UniProt P22102); experiment: In vitro inhibitory activity against Glycinamide ribonucleotide transformylase (GAR Tfase) after 3 min at 250 uM; Not active
T1 sequence (whole entry): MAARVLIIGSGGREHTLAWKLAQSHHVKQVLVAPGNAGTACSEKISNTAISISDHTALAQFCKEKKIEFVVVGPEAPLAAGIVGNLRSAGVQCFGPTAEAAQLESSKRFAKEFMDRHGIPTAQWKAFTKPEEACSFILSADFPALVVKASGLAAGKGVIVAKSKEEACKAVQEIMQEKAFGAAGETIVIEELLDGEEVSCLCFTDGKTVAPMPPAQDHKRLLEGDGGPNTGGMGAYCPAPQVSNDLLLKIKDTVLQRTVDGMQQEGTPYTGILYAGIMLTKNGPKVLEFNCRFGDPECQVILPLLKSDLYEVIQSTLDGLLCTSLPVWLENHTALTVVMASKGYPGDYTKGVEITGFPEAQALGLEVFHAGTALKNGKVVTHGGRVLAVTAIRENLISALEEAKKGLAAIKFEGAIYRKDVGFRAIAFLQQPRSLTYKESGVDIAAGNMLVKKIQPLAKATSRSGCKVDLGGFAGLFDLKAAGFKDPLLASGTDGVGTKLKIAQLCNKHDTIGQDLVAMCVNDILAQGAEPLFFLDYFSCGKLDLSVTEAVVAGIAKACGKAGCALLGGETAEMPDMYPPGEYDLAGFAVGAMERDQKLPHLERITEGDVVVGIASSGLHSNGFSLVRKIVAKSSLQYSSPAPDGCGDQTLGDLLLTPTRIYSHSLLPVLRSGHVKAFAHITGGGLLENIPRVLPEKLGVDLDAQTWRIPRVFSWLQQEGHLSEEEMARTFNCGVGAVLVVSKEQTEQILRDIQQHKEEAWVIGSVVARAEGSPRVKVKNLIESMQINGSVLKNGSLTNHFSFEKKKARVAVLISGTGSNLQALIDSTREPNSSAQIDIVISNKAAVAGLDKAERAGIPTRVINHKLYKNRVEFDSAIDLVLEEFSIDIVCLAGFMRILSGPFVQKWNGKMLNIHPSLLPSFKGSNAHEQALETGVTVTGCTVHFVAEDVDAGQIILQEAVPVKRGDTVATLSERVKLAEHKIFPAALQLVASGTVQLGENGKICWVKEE

[3] = molecular target: T1, Trifunctional purine biosynthetic protein adenosine-3 (Homo sapiens); experiment: In vitro inhibitory activity against Glycinamide ribonucleotide transformylase (GAR Tfase) after 30 min at 250 uM; Not active
[4] = molecular target: T1, Trifunctional purine biosynthetic protein adenosine-3 (Homo sapiens); experiment: In vitro inhibitory activity against Glycinamide ribonucleotide transformylase (GAR Tfase) after 6 hr at 250 uM; format: functional
CCRF-CEM [5] = experiment: Cytotoxicity in the absence of thymidine and presence of hypoxanthine against CCRF-CEM cell line; format: functional, cell-based; conditions: Homo sapiens; summary of the method: as §1
[6] = molecular target: Bifunctional purine biosynthesis protein ATIC (Homo sapiens, UniProt P31939); experiment: In vitro inhibitory activity against Aminoimidazole carboxamide ribonucleotide transformylase after 12 hr at 250 uM; Not active
Bifunctional purine biosynthesis protein ATIC, sequence (P31939 whole entry, looked up): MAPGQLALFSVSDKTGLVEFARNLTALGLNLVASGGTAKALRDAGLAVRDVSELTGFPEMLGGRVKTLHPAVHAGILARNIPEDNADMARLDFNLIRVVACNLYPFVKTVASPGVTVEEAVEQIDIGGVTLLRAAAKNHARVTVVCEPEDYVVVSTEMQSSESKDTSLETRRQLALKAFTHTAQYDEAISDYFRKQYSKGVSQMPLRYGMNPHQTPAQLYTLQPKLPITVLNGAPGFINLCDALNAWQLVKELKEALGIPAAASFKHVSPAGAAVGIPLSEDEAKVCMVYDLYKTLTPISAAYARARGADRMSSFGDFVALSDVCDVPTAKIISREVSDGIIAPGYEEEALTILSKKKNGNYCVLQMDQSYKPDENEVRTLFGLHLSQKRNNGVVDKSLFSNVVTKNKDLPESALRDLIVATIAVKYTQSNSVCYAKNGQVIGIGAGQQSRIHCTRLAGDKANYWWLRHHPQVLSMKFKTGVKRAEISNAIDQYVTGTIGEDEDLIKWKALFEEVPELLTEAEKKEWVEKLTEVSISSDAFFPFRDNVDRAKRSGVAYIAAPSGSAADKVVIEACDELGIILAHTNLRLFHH

CCRF-CEM [7] = experiment: Cytotoxicity in the absence of hypoxanthine and presence of thymidine against CCRF-CEM cell line; format: functional, cell-based; conditions: Homo sapiens; summary of the method: as §1
CCRF-CEM [8] = experiment: Cytotoxicity in the absence of thymidine and hypoxanthine against CCRF-CEM cell line; format: functional, cell-based; conditions: Homo sapiens; summary of the method: as §1

inhibition [2]: inactive | inhibition [3]: inactive | inhibition [4]: 59% | inhibition [6]: inactive
Compound: Nc1nc(N)c(CCCNc2ccc([N+](=O)[O-])c(F)c2F)c(O)n1
IC50 (CCRF-CEM [1]): 73 µM | IC50 (CCRF-CEM [5]): 76 µM | IC50 (CCRF-CEM [7]): 68 µM | IC50 (CCRF-CEM [8]): 76 µM
